Measured values as given in ChEMBL document CHEMBL1926507, “Discovery of a new class of bicyclic substituted hydroxyphenylmethanones as 17β-hydroxysteroid dehydrogenase type 2 (17β-HSD2) inhibitors for the treatment of osteoporosis” (Eur J Med Chem, 2012).

What was measured:
[1] = biological target: T1, 17-beta-hydroxysteroid dehydrogenase type 1 (Homo sapiens) (UniProt P14061); assay: Inhibition of human cytosolic 17beta-HSD1 using [2,4,6,7-3H]E1 as substrate at 1 uM after 10 mins by radioflow detector
T1 sequence (whole entry): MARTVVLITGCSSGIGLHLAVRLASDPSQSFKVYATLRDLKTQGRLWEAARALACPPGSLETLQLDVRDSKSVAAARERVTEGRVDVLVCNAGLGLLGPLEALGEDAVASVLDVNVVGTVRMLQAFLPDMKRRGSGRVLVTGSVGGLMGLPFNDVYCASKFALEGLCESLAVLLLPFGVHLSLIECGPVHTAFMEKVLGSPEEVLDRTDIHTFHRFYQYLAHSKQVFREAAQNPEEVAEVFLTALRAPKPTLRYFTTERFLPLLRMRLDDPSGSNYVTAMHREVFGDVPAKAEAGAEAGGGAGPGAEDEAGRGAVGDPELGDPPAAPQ
Procedure, shortened: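 Cytosolic fraction from human placenta incubated with NADH (500 µM), test compound and unlabeled plus [2,4,6,7-3H]-E1 (final 500 nM) for 10 min at 37 °C. Phosphate buffer 50 mM with 20% glycerol and 1 mM EDTA. Inhibitor stocks made in DMSO. Reaction stopped with HgCl2 and extracted with ether. Substrate and product separated by HPLC with radioflow detection. Values are the mean of three determinations.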

[2] = biological target: T2, 17-beta-hydroxysteroid dehydrogenase type 1 (Homo sapiens, UniProt P14061); assay: Inhibition of human cytosolic 17beta-HSD1 in cell-free system using [2,4,6,7-3H]E1 as substrate after 10 mins by radioflow detector
T2 sequence (P14061 whole entry): T1 sequence (whole entry)

[3] = biological target: T3, 17-beta-hydroxysteroid dehydrogenase type 2 (Homo sapiens) (UniProt P37059); assay: Inhibition of human microsomal 17beta-HSD2 using [2,4,6,7-3H]E2 as substrate at 1 uM after 20 mins by radioflow detector
T3 sequence (whole entry): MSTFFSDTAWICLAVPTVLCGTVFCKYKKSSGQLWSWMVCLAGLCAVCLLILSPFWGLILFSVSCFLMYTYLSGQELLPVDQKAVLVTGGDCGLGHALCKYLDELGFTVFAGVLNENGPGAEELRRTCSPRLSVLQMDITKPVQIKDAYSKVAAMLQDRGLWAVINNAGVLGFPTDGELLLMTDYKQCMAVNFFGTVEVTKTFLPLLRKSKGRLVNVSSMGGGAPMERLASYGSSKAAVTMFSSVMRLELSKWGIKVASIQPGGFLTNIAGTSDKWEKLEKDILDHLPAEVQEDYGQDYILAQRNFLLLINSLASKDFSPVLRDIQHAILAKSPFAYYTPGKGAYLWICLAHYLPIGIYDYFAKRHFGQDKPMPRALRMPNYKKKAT
Procedure, shortened: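 Microsomal fraction from human placenta incubated at 37 °C for 20 min with NAD+ (1500 µM), inhibitor and unlabeled plus [2,4,6,7-3H]-E2 (final 500 nM). Phosphate buffer 50 mM with 20% glycerol and 1 mM EDTA. Inhibitor stocks made in DMSO. Reaction stopped with HgCl2 and extracted with ether. E2 and E1 separated by HPLC with radioflow detection. Values are the mean of three determinations.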

Homo sapiens = organism: Homo sapiens; assay: Selectivity ratio of IC50 for human cytosolic 17beta-HSD1 to IC50 for human microsomal 17beta-HSD2
Procedure, shortened: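 Ratio calculated as IC50(17β-HSD1)/IC50(17β-HSD2). 17β-HSD1 was measured in placental cytosol with [3H]-E1 + E1 (500 nM) and NADH (0.5 mM). 17β-HSD2 was measured in placental microsomes with [3H]-E2 + E2 (500 nM) and NAD+ (1.5 mM). Each IC50 is the mean of three determinations.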

[4] = biological target: T4, 17-beta-hydroxysteroid dehydrogenase type 2 (Homo sapiens, UniProt P37059); assay: Inhibition of human microsomal 17beta-HSD2 in cell-free system using [2,4,6,7-3H]E2 as substrate after 20 mins by radioflow detector
T4 sequence (P37059 whole entry): T3 sequence (whole entry)

[5] = biological target: Estrogen receptor beta (Homo sapiens) (UniProt Q92731); assay: Displacement of [3H]E2 from human recombinant ERbeta after 1 hr by liquid scintillation counting relative to estradiol
Procedure, shortened: (§1)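 Recombinant human ERα or ERβ (0.25 pmol) incubated with [3H]-E2 (10 nM) and test compound for 1 h at room temperature, DMSO 5% final. Non-specific binding defined with diethylstilbestrol. Receptor-ligand complexes captured on hydroxyapatite, washed, resuspended in ethanol, and counted by liquid scintillation. IC50 for [3H]-E2 displacement taken from sigmoidal curves. RBA = IC50(E2)/IC50(compound) × 100, with unlabeled E2 as reference.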

[6] = biological target: T5, Estrogen receptor (Homo sapiens) (UniProt P03372); assay: Displacement of [3H]E2 from human recombinant ERalpha after 1 hr by liquid scintillation counting relative to estradiol; procedure, shortened: as §1
T5 sequence (whole entry): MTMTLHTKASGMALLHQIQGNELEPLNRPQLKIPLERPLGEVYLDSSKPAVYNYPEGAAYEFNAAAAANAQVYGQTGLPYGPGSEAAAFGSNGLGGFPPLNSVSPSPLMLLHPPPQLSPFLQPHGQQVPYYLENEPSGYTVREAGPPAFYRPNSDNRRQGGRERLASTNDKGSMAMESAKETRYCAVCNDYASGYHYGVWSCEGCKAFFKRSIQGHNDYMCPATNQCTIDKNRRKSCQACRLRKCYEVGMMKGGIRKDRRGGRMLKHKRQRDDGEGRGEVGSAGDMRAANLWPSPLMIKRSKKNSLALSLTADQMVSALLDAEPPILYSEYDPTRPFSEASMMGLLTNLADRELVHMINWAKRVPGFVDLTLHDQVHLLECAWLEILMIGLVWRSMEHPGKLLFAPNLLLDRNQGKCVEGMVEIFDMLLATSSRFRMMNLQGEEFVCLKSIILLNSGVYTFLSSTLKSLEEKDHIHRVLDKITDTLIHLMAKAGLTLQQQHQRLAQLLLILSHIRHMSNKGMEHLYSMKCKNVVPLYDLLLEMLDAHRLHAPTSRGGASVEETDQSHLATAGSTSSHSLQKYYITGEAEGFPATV

Chain of Estrogen receptor beta (Homo sapiens) (Q92731 whole entry): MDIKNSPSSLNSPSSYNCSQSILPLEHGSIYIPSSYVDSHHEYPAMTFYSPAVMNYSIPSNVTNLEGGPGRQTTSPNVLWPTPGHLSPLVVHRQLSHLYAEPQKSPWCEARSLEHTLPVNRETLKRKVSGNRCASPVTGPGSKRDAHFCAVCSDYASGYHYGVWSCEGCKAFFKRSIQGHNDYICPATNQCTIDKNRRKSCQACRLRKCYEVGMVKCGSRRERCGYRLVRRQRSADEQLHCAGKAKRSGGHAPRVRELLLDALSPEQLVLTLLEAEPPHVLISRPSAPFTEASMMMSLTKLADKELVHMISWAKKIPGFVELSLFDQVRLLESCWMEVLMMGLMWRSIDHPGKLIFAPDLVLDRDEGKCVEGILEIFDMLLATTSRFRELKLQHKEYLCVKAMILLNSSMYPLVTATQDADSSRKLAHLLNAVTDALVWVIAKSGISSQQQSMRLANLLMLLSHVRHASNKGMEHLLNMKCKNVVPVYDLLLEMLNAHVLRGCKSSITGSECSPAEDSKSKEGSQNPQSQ

Compound	inhibition [1] [%]	IC50 [2] [nM]	inhibition [3] [%]	Ratio IC50 (Homo sapiens)	IC50 [4] [nM]	RBA [5] [%]	RBA [6] [%]
O=C(c1ccc(F)c(O)c1)c1ccc(-c2ccc(O)c(Cl)c2)cn1	50	1010	87	7	153	–	–
Cc1cc(-c2ccc(C(=O)c3cc(O)cc(F)c3)cc2)ccc1O	84	159	100	5	31	< 0.1	< 0.1
O=C(c1ccc(-c2ccc(O)c(Cl)c2)cc1)c1ccc(F)c(O)c1	95	53	100	2	24	< 0.1	< 0.1
Cc1cc(-c2cccc(C(=O)c3ccc(F)c(O)c3)n2)ccc1O	< 10	22400	62	30	757	–	–
Cc1cc(O)ccc1-c1cccc(C(=O)c2cccc(O)c2)n1	< 10	–	18	–	–	–	–
O=C(c1cccc(O)c1)c1cccc(-c2ccccc2O)n1	< 10	–	< 10	–	–	–	–
Cc1cc(-c2ccc(C(=O)c3cccc(O)c3)cn2)ccc1O	58	567	84	3	220	–	–
Cc1cc(-c2ccc(C(=O)c3ccc(F)c(O)c3)cc2)ccc1O	79	289	98	9	34	< 0.1	< 0.1
O=C(c1ccc(-c2ccc(O)c(F)c2)cc1)c1cccc(O)c1	26	2430	68	5	525	–	–
O=C(c1ccc(-c2ccc(O)cc2Cl)cc1)c1cccc(O)c1	43	1760	80	11	176	–	–
O=C(c1cccc(O)c1)c1cccc(-c2ccc(O)cc2)n1	< 10	–	16	–	–	–	–
O=C(c1ccc(-c2ccc(O)c(Cl)c2)cc1)c1cccc(O)c1	66	571	92	4	153	< 0.1	< 0.1
O=C(c1cccc(O)c1)c1cccc(-c2cccc(O)c2)n1	< 10	–	< 10	–	–	–	–
Cc1cc(-c2ccc(C(=O)c3ccc(F)c(F)c3)cc2)ccc1O	16	–	11	–	–	–	–
Cc1cc(-c2cccc(C(=O)c3cc(O)cc(F)c3)n2)ccc1O	< 10	–	57	–	–	–	–
Cc1cc(-c2cccc(C(=O)c3ccc(C)c(O)c3)n2)ccc1O	< 10	–	28	–	–	–	–
Cc1cc(-c2ccc(C(=O)c3cccc(O)c3)nc2)ccc1O	24	5480	73	21	260	< 0.1	< 0.1
Cc1cc(-c2ccc(C(=O)c3cccc(O)c3)cc2)ccc1O	58	413	90	3	132	< 0.1	< 0.1
Cc1cc(-c2ccc(C(=O)c3cccc(O)c3)s2)ccc1O	–	–	–	0.02	–	–	–
O=C(c1cccc(O)c1)c1cccc(-c2ccc(O)cc2F)n1	64	–	56	–	–	–	–
O=C(c1cccc(O)c1)c1cccc(-c2ccc(O)c(Cl)c2)n1	< 10	60600	55	81	752	–	–
Cc1cc(-c2cccc(C(=O)c3cccc(O)c3)c2)ccc1O	50	475	77	1	379	–	–
Cc1cc(-c2cccc(C(=O)c3cccc(O)c3)n2)ccc1O	< 10	–	84	–	–	–	–
O=C(c1cccc(O)c1)c1cccc(-c2ccc(O)c(F)c2)n1	47	–	40	–	–	–	–
Cc1cc(-c2ccc(C(=O)c3ccc(F)c(O)c3)nc2)ccc1O	47	1270	84	13	101	< 0.1	< 0.1
